Activity calls are given as the source filed them. No cut-off for these calls is given here.
Columns and labels:
MCF7 [1] = assay: Binding affinity to full length wild type c-KIT1 G-quadruplex DNA isolated from human MCF7 cells at 2.5 uM after 48 hrs by dual luciferase reporter gene assay; type: cell-based
How it was run: (§1)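 MCF-7 cells transiently transfected with a luciferase plasmid carrying the full-length wild-type c-KIT promoter or its mutant, plus pRL-TK. Cells treated 48 h with compound at 2.5 µM or a range of concentrations. Firefly signal normalized to pRL-TK, expressed relative to untreated cells (100%). Triplicates, three independent experiments, standard error.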

MCF7 [2] = assay: Binding affinity to c-KIT1 mutant G-quadruplex DNA isolated from human MCF7 cells at 2.5 uM after 48 hrs by dual luciferase reporter gene assay; type: cell-based; how it was run: as §1
MCF7 [3] = assay: Binding affinity to full length wild type c-KIT2 G-quadruplex DNA isolated from human MCF7 cells at 2.5 uM after 48 hrs by dual luciferase reporter gene assay; type: cell-based; how it was run: as §1
[4] = Binding affinity to F10T duplex DNA (unknown origin) assessed as change in melting temperature at 5 uM by FRET assay
[5] = Binding affinity to biotinylated c-KIT1 G-quadruplex DNA (unknown origin) by surface plasmon resonance method
How it was run: (§2)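 SPR binding to immobilized c-KIT1 G-quadruplex or duplex DNA, ligand injected at various concentrations, up to 20 µM. KD obtained by global fitting of the kinetic data to a 1:1 Langmuir binding model.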

[6] = Binding affinity to F-c-KIT2-T G-quadruplex DNA (unknown origin) assessed as change in melting temperature at 5 uM by FRET assay
MCF7 [7] = assay: Binding affinity to c-KIT2 mutant G-quadruplex DNA isolated from human MCF7 cells at 2.5 uM after 48 hrs by dual luciferase reporter gene assay; type: cell-based; how it was run: as §1
[8] = Binding affinity to duplex DNA (unknown origin) up to 20 uM by surface plasmon resonance method; how it was run: as §2
[9] = Binding affinity to F-c-KIT1-T G-quadruplex DNA (unknown origin) assessed as change in melting temperature at 5 uM by FRET assay
HGC-27 [10] = assay: Cytotoxicity against HGC27 cells assessed as cell viability after 48 hrs by MTT assay; type: functional, cell-based; settings: Homo sapiens, HGC-27, 48 h
MCF7 [11] = assay: Binding affinity to full length wild type c-KIT2 G-quadruplex DNA isolated from human MCF7 cells after 48 hrs by dual luciferase reporter gene assay; type: cell-based; how it was run: as §1
HGC-27 [12] = assay: Downregulation of c-KIT mRNA expression in HGC27 cells after 24 hrs by RT-PCR analysis relative to control; type: functional, cell-based; settings: Homo sapiens
How it was run: (§3)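 HGC-27 gastric carcinoma cells treated 24 h at final 1.25, 2.5 or 5 µM. c-KIT mRNA quantified by RT-PCR against β-actin, relative to control.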

[13] = Binding affinity to c-KIT1 G-quadruplex DNA (unknown origin) at 25 uM by CD spectrophotometric analysis
How it was run: (§4)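 Circular dichroism spectra of 5 µM c-KIT1 or c-KIT2 oligonucleotide in 10 mM Tris–HCl, pH 7.2, 100 mM KCl, recorded with and without 25 µM ligand. Bands near 263 nm (positive) and 240 nm (negative) monitored.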

MCF7 [14] = assay: Binding affinity to c-KIT1 mutant G-quadruplex DNA isolated from human MCF7 cells at 5 uM after 48 hrs by dual luciferase reporter gene assay relative to control; type: cell-based; how it was run: as §1
HGC-27 [15] = assay: Downregulation of c-KIT mRNA expression in HGC27 cells at 1.25 uM after 24 hrs by RT-PCR analysis relative to control; type: functional, Homo sapiens; how it was run: as §3
MCF7 [16] = assay: Binding affinity to full length wild type c-KIT1 G-quadruplex DNA isolated from human MCF7 cells at 5 uM after 48 hrs by dual luciferase reporter gene assay relative to control; type: cell-based; how it was run: as §1
HGC-27 [17] = assay: Downregulation of c-KIT mRNA expression in HGC27 cells at 5 uM after 24 hrs by RT-PCR analysis relative to control; type: functional, Homo sapiens; how it was run: as §3
MCF7 [18] = assay: Binding affinity to full length wild type c-KIT1 G-quadruplex DNA isolated from human MCF7 cells after 48 hrs by dual luciferase reporter gene assay; type: cell-based; how it was run: as §1
[19] = Binding affinity to c-KIT2 G-quadruplex DNA (unknown origin) at 25 uM by CD spectrophotometric analysis; how it was run: as §4
MCF7 [20] = assay: Binding affinity to full length wild type c-KIT2 G-quadruplex DNA isolated from human MCF7 cells at 5 uM after 48 hrs by dual luciferase reporter gene assay relative to control; type: cell-based; how it was run: as §1
MCF7 [21] = assay: Binding affinity to c-KIT2 mutant G-quadruplex DNA isolated from human MCF7 cells at 5 uM after 48 hrs by dual luciferase reporter gene assay relative to control; type: cell-based; how it was run: as §1
HGC-27 [22] = assay: Downregulation of c-KIT mRNA expression in HGC27 cells at 2.5 uM after 24 hrs by RT-PCR analysis relative to control; type: functional, Homo sapiens; how it was run: as §3

ΔTm [4] [°C] | Kd [5] [µM] | ΔTm [6] [°C] | Activity [8] | ΔTm [9] [°C] | SMILES | inhibition (MCF7 [1]) | inhibition (MCF7 [2]) | inhibition (MCF7 [3]) | inhibition (MCF7 [7]) | IC50 (HGC-27 [10]) [µM] | further results
0.4 | 15.7 | 13.4 | inactive | 12.3 | CN1CCN(c2cc3nc(/C=C/c4ccc(C(=O)NCCN5CCCC5)cc4)n(-c4ccccc4)c(=O)c3cc2F)CC1 | Active | inactive | Active | inactive | 17.2 | 
0.4 | 1.99 | 16.8 | inactive | 15.9 | CN1CCN(c2cc3nc(/C=C/c4ccc(C(=O)NCCCN5CCCC5)cc4)n(-c4ccccc4)c(=O)c3cc2F)CC1 | Active | inactive | Active | inactive | 12.3 | 
0 |  | 7.8 |  | 5.5 | CCN(CC)CC(=O)Nc1ccc(/C=C/c2nc3cc(N4CCN(C)CC4)c(F)cc3c(=O)n2-c2ccccc2)cc1 | Active | inactive | Active | inactive | 18.4 | 
0 | 1.88 | 12.4 | inactive | 11.3 | CN1CCN(c2cc3nc(/C=C/c4ccc(NC(=O)CCN5CCCC5)cc4)n(-c4ccccc4)c(=O)c3cc2F)CC1 | Active | inactive | Active | inactive | 13.4 | 
0 | 0.612 | 13.6 | inactive | 11.1 | CCN(CC)CCC(=O)Nc1ccc(/C=C/c2nc3cc(N4CCN(C)CC4)c(F)cc3c(=O)n2-c2ccccc2)cc1 | Active | inactive | Active | inactive | 6.8 | inhibition (MCF7 [11]): Dose-dependent effect; Activity (HGC-27 [12]): Dose-dependent effect; Activity [13]: Active; inhibition (MCF7 [14]): 22%; Activity (HGC-27 [15]): 4.9%; inhibition (MCF7 [16]): 45%; Activity (HGC-27 [17]): 52.5%; inhibition (MCF7 [18]): Dose-dependent effect; Activity [19]: Active; inhibition (MCF7 [20]): 45%; inhibition (MCF7 [21]): 22%; Activity (HGC-27 [22]): 22.8%
0.4 | 1.37 | 14.3 | inactive | 13.4 | CCN(CC)CCNC(=O)c1ccc(/C=C/c2nc3cc(N4CCN(C)CC4)c(F)cc3c(=O)n2-c2ccccc2)cc1 | Active | inactive | Active | inactive | 8.6 | inhibition (MCF7 [11]): Dose-dependent effect; Activity (HGC-27 [12]): Dose-dependent effect; Activity [13]: Active; inhibition (MCF7 [14]): 20%; Activity (HGC-27 [15]): 5.7%; inhibition (MCF7 [16]): 37%; Activity (HGC-27 [17]): 35.7%; inhibition (MCF7 [18]): Dose-dependent effect; Activity [19]: Active; inhibition (MCF7 [20]): 37%; inhibition (MCF7 [21]): 20%; Activity (HGC-27 [22]): 10.4%
0.1 |  | 7.5 |  | 4.2 | CN1CCN(c2cc3nc(/C=C/c4ccc(NC(=O)CN5CCCCC5)cc4)n(-c4ccccc4)c(=O)c3cc2F)CC1 | Active | inactive | Active | inactive | 1.3 | 
0 | 0.916 | 12.6 | inactive | 10.7 | CN1CCN(c2cc3nc(/C=C/c4ccc(NC(=O)CCN5CCCCC5)cc4)n(-c4ccccc4)c(=O)c3cc2F)CC1 | Active | inactive | Active | inactive | 8.2 | 
0 | 0.784 | 9.4 | inactive | 6.4 | CN1CCN(c2cc3nc(/C=C/c4ccc(NC(=O)CN5CCCC5)cc4)n(-c4ccccc4)c(=O)c3cc2F)CC1 | Active | inactive | Active | inactive | 2.3 | 
 |  |  |  |  | Cc1ccc(NC(=O)c2ccc(CN3CCN(C)CC3)cc2)cc1Nc1nccc(-c2cccnc2)n1 [IMATINIB] |  |  |  |  | 3.8 | 
0.5 | 1.16 | 15.9 | inactive | 15.1 | CN(C)CCNC(=O)c1ccc(/C=C/c2nc3cc(N4CCN(C)CC4)c(F)cc3c(=O)n2-c2ccccc2)cc1 | Active | inactive | Active | inactive | 21.2 | 

Reference: ChEMBL document CHEMBL2439995, “Synthesis and Evaluation of Quinazolone Derivatives as a New Class of c-KIT G-Quadruplex Binding Ligands” (ACS Med Chem Lett, 2013)
